Test results from the EternaBench riboswitch data.

Columns and labels:
MS2 coat protein [1] = assay: apparent Kd, MS2 coat protein; higher = weaker binding; RNA-MaP array; tryptophan 2.4 mM where present
In short: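 Two titrations, one without ligand and one with constant ligand, were run with SNAP-549-labelled MS2 coat protein from 0.7 or 1.5 nM, doubling to 3 µM. The targets were designs transcribed by stalled E. coli RNA polymerase on Illumina sequencing-chip clusters, in 100 mM Tris-HCl pH 7.5, 80 mM KCl, 4 mM MgCl2, BSA, DTT, yeast tRNA and Tween-20. The apparent Kd is the median of filtered per-cluster binding-curve fits, with green signal normalised to red-channel RNA signal and control-cluster median Fmax.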

MS2 coat protein [2] = assay: apparent Kd, MS2 coat protein; higher = weaker binding; RNA-MaP array
In short: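 Binding of fluorescently labeled MS2 coat protein, at 1.5 nM to 3 μM and room temperature, was measured with or without input ligand on designed RNAs transcribed on an Illumina sequencing chip from sequenced DNA templates. Apparent Kd was defined as the median of per-cluster binding-curve fits. No design measured on fewer than 10 clusters was kept.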

[3] = designed as: OFF switch for tryptophan, no ligand
[4] = ligand present: tryptophan, designed as: OFF switch for tryptophan
[5] = designed as: ON switch for tryptophan, no ligand
[6] = ligand present: tryptophan, designed as: ON switch for tryptophan
[7] = designed as: ON switch for flavin mononucleotide, no ligand
[8] = ligand present: flavin mononucleotide, designed as: ON switch for flavin mononucleotide
[9] = designed as: OFF switch for flavin mononucleotide, no ligand
[10] = ligand present: flavin mononucleotide, designed as: OFF switch for flavin mononucleotide
[11] = designed as: OFF switch for theophylline, no ligand
[12] = ligand present: theophylline, designed as: OFF switch for theophylline

In the case of “GAUAUAUACUCGGCCGCCACUGAGAGAGUCAUGUAAACAUGAGGAUCACCCAUGUAAUAUAUAUACAGGACCGGGAGUAUAUUAA”, the “apparent Kd” value (MS2 coat protein [1]; [3]) is reported as 14.8 nM and the “apparent Kd” value (MS2 coat protein [1]; [4]) is reported as 14.2 nM.

For “AAUGUAUGGCACAUGAGGAUCACCCAUGUGCGAGGACCGGUACGGCCGCCACUCGGUCAAGGGAUCUUACCUCUAUACAUUAAUG”, the “apparent Kd” value (MS2 coat protein [1]; [3]) was 10.4 nM and the “apparent Kd” value (MS2 coat protein [1]; [4]) was 18.8 nM.

“CUAUUUAUAGCGGCCGCCACUUACUCAUGAGGUAACAACAUGAGGAUCACCCAUGUUUGAGGAUCAAGGACCGGGCUAUGGAUAG” was tested, and the “apparent Kd” value (MS2 coat protein [1]; [5]) was 26 nM and the “apparent Kd” value (MS2 coat protein [1]; [6]) was 20.1 nM.

With “CGAUUUAAGACGGCCGCCACUAUUAAGUAACAAAAUAAACAUGAGGAUCACCCAUGUACAUGGGAUAGGACCGGGUCCAAUAUCG” the “apparent Kd” value (MS2 coat protein [1]; [5]) was 57.2 nM and the “apparent Kd” value (MS2 coat protein [1]; [6]) was 28.4 nM.

For “ACAUGAGGAUCACCCAUGUACGGUAUCAAUCGAGGACCGGUACGGCCGCCACUCGGAAAUAGAAGCGAUUAUUAGUGUUCUUUGU”, the “apparent Kd” value (MS2 coat protein [1]; [5]) was 16.2 nM and the “apparent Kd” value (MS2 coat protein [1]; [6]) was 15.1 nM.

In the case of “ACGUCGCAUAGGAAAACUAUGUGACGAAAUCGAGGACCGGUACGGCCGCCACUCGUCCUCAACAUGAGGAUCACCCAUGUAAUAA”, the “apparent Kd” value (MS2 coat protein [1]; [3]) is reported as 18.7 nM and the “apparent Kd” value (MS2 coat protein [1]; [4]) is reported as 36.6 nM.

“AUGCUUAAAAUGCUCAAACAUGAGGAUCACCCAUGUGAGGUCAAGGAUAUUAUUUAACUUGUUUAUAAGAAGGUGACCGAAUGA” was tested, and the “apparent Kd” value (MS2 coat protein [2]; [7]) was 61.1 nM and the “apparent Kd” value (MS2 coat protein [2]; [8]) was 18.7 nM.

In the case of “CCUGUAGACCCGACAUGAGGAUCACCCAUGUGUAGUUAUGGUAGAAGGUCGUACUGAACACACUCGAAGGAUAUACCCUUAUAC”, the “apparent Kd” value (MS2 coat protein [2]; [7]) is reported as 13.9 nM and the “apparent Kd” value (MS2 coat protein [2]; [8]) is reported as 13.3 nM.

In the case of “UGAAUGCACCAGAAGGCUGGAAGAGUAUUUAACAGAGGAUAUGGAACAUAAAGAUCACAUGAGGAUCACCCAUGUACACAUAAC”, the “apparent Kd” value (MS2 coat protein [2]; [7]) is reported as 34.5 nM and the “apparent Kd” value (MS2 coat protein [2]; [8]) is reported as 11.1 nM.

With “UGUUUACAUGAGGAUCACCCAUGUGUUAUCGUAUUAGGAUAUGCAUGACGAUGAUUUUCGGCAGAAGGAAUGCGCA” the “apparent Kd” value (MS2 coat protein [2]; [7]) was 439 nM and the “apparent Kd” value (MS2 coat protein [2]; [8]) was 101 nM.

In the case of “UGAACGUCAAGGCAGGAUAUUCUCAAGACAACAUGAGGAUCACCCAUGUUACAACGAUAAAUGAUGAAGAAGGGCCAGGGAUCAUA”, the “apparent Kd” value (MS2 coat protein [2]; [7]) is reported as 11.8 nM and the “apparent Kd” value (MS2 coat protein [2]; [8]) is reported as 6.33 nM.

“UAUAGGACUUAAGGAUAUGGCACCGGUGUCCCGCCAGAAGGUAAGGACCACACAUGAGGAUCACCCAUGUUCUCGAGAAUGGGA” was tested, and the “apparent Kd” value (MS2 coat protein [2]; [7]) was 145 nM and the “apparent Kd” value (MS2 coat protein [2]; [8]) was 112 nM.

In the case of “AUCACAUGAGGAUCACCCAUGUUAGGUAGAUGCAGUAAAGUCUAGGAUAUAAGCUUGUGAAGUAGUUAGAAGGAGACACAUGAG”, the “apparent Kd” value (MS2 coat protein [2]; [9]) is reported as 22.9 nM and the “apparent Kd” value (MS2 coat protein [2]; [10]) is reported as 18.3 nM.

“AAUCCAAGAAAUGAUACCAGUCCCACUCAGGACAUGAGGAUCACCCAUGUAAUACAGGGAGACCCUUGGCAGCAUCGAAUAAACA” was tested, and the “apparent Kd” value (MS2 coat protein [2]; designed as: ON switch for theophylline, no ligand) was 432 nM and the “apparent Kd” value (MS2 coat protein [2]; ligand present: theophylline, designed as: ON switch for theophylline) was 82.7 nM.

For “GAUAACAUGAGGAUCACCCAUGUGGCGUCGCGAGGACCGGUACGGCCGCCACUCGGCAGUUCAACUCGAAUAUAGUGAUCGAAGU”, the “apparent Kd” value (MS2 coat protein [2]; [5]) was 138 nM and the “apparent Kd” value (MS2 coat protein [2]; [6]) was 87.5 nM.

“AUGUUCGAACAUGAGGAUCACCCAUGUGAACCUCAUAAACGUAGAAGGCGACCGAGUUUAUGGGUCGAGGAUAUACCUCGAGAA” was tested, and the “apparent Kd” value (MS2 coat protein [2]; [9]) was 334 nM and the “apparent Kd” value (MS2 coat protein [2]; [10]) was 554 nM.

In the case of “CUCGUCAACUCGGCCGCCACUGACGUGUGGUCAGGCCUGUAGAAACACAUGAGGAUCACCCAUGUCAGGACCGGGAGCUUUAUUA”, the “apparent Kd” value (MS2 coat protein [2]; [3]) is reported as 46.9 nM and the “apparent Kd” value (MS2 coat protein [2]; [4]) is reported as 58.2 nM.

“AAUCAUAAUAAAGGAUAUACAACACAACAGGUGGUAGAAGGAUAUGGAGAUGGAACACACAUGAGGAUCACCCAUGUAAAUAGC” was tested, and the “apparent Kd” value (MS2 coat protein [2]; [7]) was 13 nM and the “apparent Kd” value (MS2 coat protein [2]; [8]) was 9.95 nM.

With “UUGCAAGUAGGAUAUAGUAGCGAAUACAUGAGGAUCACCCAUGUAGCCAGUGUAUUGCUUCUAGAAGGACUUCUCC” the “apparent Kd” value (MS2 coat protein [2]; [9]) was 29.3 nM and the “apparent Kd” value (MS2 coat protein [2]; [10]) was 34.9 nM.

For “GCUCGUUGCAUGGAUACCAGUUGAUAGGCCGCCUCCGGAUACAUGAGGAUCACCCAUGUCAACCCUUGGCAGCCACCCAAUAGGG”, the “apparent Kd” value (MS2 coat protein [2]; [11]) was 9.36 nM and the “apparent Kd” value (MS2 coat protein [2]; [12]) was 18.1 nM.

“UAGAAGAACAUGCGGGCUCCGGACGGUGAUACCAGAUCGAAAAGGAUCCCUUGGCAGCACUGCACAUGAGGAUCACCCAUGUGCA” was tested, and the “apparent Kd” value (MS2 coat protein [2]; [11]) was 9.2 nM and the “apparent Kd” value (MS2 coat protein [2]; [12]) was 15.8 nM.

For “AAACACUCAUAAGGAUAUGCAGCGCUUAGACAUGAGGAUCACCCAUGUGAUGCAGGGAAGUCCCGGCAGAAGGUAAGUAAGUAC”, the “apparent Kd” value (MS2 coat protein [2]; [7]) was 14.4 nM and the “apparent Kd” value (MS2 coat protein [2]; [8]) was 13 nM.

With “UAAGCGUUAGGAUAUACAAAACGAAGAAAGUGAUUCAGAAUACAUGAGGAUCACCCAUGUAGAAGGAACGGGUA” the “apparent Kd” value (MS2 coat protein [2]; [9]) was 17.7 nM and the “apparent Kd” value (MS2 coat protein [2]; [10]) was 24.2 nM.

For “GAUGGAAUAAGAGAUACCAGACACAAUUUAGCAUGUAUAUACAUGAGGAUCACCCAUGUAGUCCCUUGGCAGCUCUGGUUAGUGU”, the “apparent Kd” value (MS2 coat protein [2]; [11]) was 26.5 nM and the “apparent Kd” value (MS2 coat protein [2]; [12]) was 26.7 nM.

In the case of “UCAGCUAGACAGGAUAUAGAGAAUCAAGAACAGCUAGAAGGGUCAACAUGAGGAUCACCCAUGUGGUGGUACUG”, the “apparent Kd” value (MS2 coat protein [2]; [9]) is reported as 477 nM and the “apparent Kd” value (MS2 coat protein [2]; [10]) is reported as 445 nM.
